# Results reported in ChEMBL document CHEMBL4014325.
# The source made the active and inactive calls. The rule behind the calls is not given here.
# How the values were obtained:
# [1] = biological target: T1, Anoctamin-1 (Homo sapiens, UniProt Q5XXA6); assay: (§1) Inhibition of human TMEM16A expressed in FRT cells co-expressing iodide sensitive fluorescent protein YFP-H148Q/I152L/F46L assessed as reduction in ATP-induced Ca2+ activation-mediated chloride current by measuring decrease in iodide influx preincubated for 10 mins followed by ATP/iodide addition by fluorescence assay; format: cell-based
# T1 sequence (Q5XXA6 whole entry): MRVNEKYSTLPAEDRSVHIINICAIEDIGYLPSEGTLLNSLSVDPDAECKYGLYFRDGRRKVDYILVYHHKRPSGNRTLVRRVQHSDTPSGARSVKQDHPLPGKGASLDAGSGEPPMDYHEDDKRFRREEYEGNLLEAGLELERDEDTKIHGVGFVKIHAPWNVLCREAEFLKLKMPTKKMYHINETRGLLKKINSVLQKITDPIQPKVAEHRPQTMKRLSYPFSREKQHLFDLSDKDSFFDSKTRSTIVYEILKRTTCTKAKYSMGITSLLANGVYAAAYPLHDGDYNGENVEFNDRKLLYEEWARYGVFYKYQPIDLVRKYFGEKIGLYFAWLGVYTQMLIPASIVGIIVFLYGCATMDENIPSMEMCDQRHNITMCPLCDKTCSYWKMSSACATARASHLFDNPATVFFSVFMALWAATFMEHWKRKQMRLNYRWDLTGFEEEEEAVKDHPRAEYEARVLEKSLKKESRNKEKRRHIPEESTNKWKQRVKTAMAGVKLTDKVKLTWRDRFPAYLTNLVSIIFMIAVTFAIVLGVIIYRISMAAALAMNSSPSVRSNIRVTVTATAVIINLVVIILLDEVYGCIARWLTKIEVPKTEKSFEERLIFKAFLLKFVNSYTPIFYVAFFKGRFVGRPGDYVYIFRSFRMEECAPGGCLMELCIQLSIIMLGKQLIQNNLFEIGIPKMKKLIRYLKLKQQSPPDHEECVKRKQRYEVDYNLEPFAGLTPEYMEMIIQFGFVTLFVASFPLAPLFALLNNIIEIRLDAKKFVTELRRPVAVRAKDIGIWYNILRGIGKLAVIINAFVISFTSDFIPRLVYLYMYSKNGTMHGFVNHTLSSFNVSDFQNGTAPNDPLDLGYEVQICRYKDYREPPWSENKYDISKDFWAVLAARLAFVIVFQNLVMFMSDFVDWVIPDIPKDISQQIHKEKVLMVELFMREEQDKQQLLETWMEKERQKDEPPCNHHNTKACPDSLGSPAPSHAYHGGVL
# Outline: (§2)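 FRT cells stably expressing human TMEM16A and YFP, plated at 20,000 cells/well and used 24–48 h later. An equal volume of 140 mM I⁻ solution containing 300 μM ATP was added, and reading continued 12 s at 400 ms/point. Initial I⁻ influx rate fitted by nonlinear regression; IC₅₀ from concentration-inhibition data.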
# [2] = Drug level in aqueous solution treated with 2-(2-Bromo-2,2-difluoro-acetylamino)-5,6,7,8-tetrahydro-4H-cyclohepta[b]thiophene-3-carboxylicacid-o-tolylamide after 3 days by ESI-LCMS analysis
# Outline: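 Duplicate samples of 100 μM compound in H₂O (20% DMSO) with 100 μM 5-chloro-3-phenyl-2,1-benzisoxazole as internal standard. Kept at 25 °C for 3 days and analysed daily by ESI-LCMS for the parent compound and the oxalamic acid degradation product.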
# [3] = Solubility of compound in DMSO; format: physicochemical
# [4] = biological target: Cystic fibrosis transmembrane conductance regulator (Homo sapiens) (UniProt P13569); assay: Inhibition of human wild type CFTR expressed in FRT cells co-expressing halide sensitive YFP-H148Q assessed as reduction in forskolin induced cAMP activated chloride conductance by measuring decrease in iodide influx after 15 mins by fluorescence assay; format: cell-based
# Outline: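 FRT cells co-expressing YFP and wild-type CFTR, washed with PBS. Incubated 15 min with compound in PBS containing 20 μM forskolin. Plate reader baseline 2 s, then 12 s after rapid addition of I⁻-containing solution; initial I⁻ influx rate computed.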
# [5] = biological target: T1, Anoctamin-1; assay: Inhibition of human TMEM16A expressed in FRT cells assessed as reduction of ATP-induced in chloride conductance preincubated for 5 mins followed by ATP addition by short-circuit current assay; format: cell-based
# [6] = Cytotoxicity against human HT-29 cells assessed as cell survival at 5 uM after 8 hrs by alamar blue assay relative to control; format: cell-based; conditions: read-out: Survival
# Outline: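 Cells cultured overnight, then exposed to compound at 5 μM for 8 h. Viability read by Alamar Blue per kit instructions. Table reports n=3.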
# [7] = biological target: T2, Anoctamin-2 (Homo sapiens, UniProt Q9NQ90); assay: Inhibition of TMEM16B (unknown origin) expressed in FRT cells assessed as reduction of ATP-induced chloride conductance preincubated for 20 mins followed by ATP addition by short-circuit current assay; format: cell-based
# T2 sequence (Q9NQ90 whole entry): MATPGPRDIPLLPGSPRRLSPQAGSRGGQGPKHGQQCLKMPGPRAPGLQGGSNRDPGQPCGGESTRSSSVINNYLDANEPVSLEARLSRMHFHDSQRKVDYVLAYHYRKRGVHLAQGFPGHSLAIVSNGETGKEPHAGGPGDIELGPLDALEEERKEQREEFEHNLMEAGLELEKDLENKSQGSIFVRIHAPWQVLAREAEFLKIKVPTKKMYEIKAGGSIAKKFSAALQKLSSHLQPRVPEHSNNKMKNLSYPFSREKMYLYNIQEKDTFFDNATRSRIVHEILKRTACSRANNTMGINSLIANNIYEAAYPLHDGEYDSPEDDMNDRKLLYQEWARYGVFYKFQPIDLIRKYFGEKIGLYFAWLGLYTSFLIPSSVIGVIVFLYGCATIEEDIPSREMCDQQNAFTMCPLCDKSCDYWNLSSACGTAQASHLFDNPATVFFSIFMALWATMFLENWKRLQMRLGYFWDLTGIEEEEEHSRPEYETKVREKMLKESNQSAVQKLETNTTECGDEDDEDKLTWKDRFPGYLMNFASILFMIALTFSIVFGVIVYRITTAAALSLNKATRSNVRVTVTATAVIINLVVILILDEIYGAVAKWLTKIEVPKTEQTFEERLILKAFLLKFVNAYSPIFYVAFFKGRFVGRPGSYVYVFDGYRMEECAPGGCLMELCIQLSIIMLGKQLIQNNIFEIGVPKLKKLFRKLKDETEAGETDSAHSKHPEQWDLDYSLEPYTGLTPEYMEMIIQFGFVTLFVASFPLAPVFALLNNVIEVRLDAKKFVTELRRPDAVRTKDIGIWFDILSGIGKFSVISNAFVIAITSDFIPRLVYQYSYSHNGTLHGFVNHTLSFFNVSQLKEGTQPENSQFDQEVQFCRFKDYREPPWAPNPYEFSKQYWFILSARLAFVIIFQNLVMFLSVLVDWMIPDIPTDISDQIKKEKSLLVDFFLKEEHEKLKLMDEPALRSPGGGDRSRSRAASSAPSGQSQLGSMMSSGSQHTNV
# [8] = system: Liver; assay: Metabolic stability in rat liver microsomes at 10 uM after 180 mins in presence of NADPH by LC/MS analysis; format: ADME, microsome; conditions: 3 h
# Outline: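 10 μM compound shaken at 37 °C with rat liver microsomes (1 mg protein/mL) in 100 mM potassium phosphate buffer with 1 mM NADPH, sampled at 2–180 min. Quenched on ice with ice-cold ethyl acetate, centrifuged, supernatant dried and redissolved. Parent compound quantified by C₁₈ reverse-phase LC/MS (5–95% acetonitrile gradient); mean ± SEM, n=3.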
# [9] = biological target: T3, Anoctamin-1 (Homo sapiens) (UniProt Q5XXA6); assay: as §1; format: cell-based; outline: as §2
# T3 sequence (whole entry): T1 sequence (Q5XXA6 whole entry)
# [10] = Inhibition of calcium activated chloride channel in ATP-activated human HT-29 cells expressing YFP-H148Q/152L assessed as reduction in iodide influx preincubated for 10 mins followed by ATP addition by fluorescence assay
# Outline: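 Endogenous non-TMEM16A CaCC in HT-29 cells expressing YFP, read by plate reader. Initial rate of I⁻ influx taken as a linear measure of channel function. IC₅₀ from concentration-inhibition data; n=3.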
# [11] = biological target: T2, Anoctamin-2; assay: as §1, with “TMEM16B” for “TMEM16A”; format: cell-based
# Outline: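 FRT cells co-expressing YFP and TMEM16B, given compound for 10 min, then I⁻ solution with ATP added. Fluorescence read by plate reader; initial I⁻ influx rate computed. IC₅₀ from concentration-inhibition data; n=3.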
# [12] = biological target: T1, Anoctamin-1; assay: Inhibition of TMEM16A (unknown origin) expressed in Xenopus laevis oocytes at -60 mV holding potential by voltage-clamp assay
# Cystic fibrosis transmembrane conductance regulator (Homo sapiens), sequence (P13569 whole entry, looked up): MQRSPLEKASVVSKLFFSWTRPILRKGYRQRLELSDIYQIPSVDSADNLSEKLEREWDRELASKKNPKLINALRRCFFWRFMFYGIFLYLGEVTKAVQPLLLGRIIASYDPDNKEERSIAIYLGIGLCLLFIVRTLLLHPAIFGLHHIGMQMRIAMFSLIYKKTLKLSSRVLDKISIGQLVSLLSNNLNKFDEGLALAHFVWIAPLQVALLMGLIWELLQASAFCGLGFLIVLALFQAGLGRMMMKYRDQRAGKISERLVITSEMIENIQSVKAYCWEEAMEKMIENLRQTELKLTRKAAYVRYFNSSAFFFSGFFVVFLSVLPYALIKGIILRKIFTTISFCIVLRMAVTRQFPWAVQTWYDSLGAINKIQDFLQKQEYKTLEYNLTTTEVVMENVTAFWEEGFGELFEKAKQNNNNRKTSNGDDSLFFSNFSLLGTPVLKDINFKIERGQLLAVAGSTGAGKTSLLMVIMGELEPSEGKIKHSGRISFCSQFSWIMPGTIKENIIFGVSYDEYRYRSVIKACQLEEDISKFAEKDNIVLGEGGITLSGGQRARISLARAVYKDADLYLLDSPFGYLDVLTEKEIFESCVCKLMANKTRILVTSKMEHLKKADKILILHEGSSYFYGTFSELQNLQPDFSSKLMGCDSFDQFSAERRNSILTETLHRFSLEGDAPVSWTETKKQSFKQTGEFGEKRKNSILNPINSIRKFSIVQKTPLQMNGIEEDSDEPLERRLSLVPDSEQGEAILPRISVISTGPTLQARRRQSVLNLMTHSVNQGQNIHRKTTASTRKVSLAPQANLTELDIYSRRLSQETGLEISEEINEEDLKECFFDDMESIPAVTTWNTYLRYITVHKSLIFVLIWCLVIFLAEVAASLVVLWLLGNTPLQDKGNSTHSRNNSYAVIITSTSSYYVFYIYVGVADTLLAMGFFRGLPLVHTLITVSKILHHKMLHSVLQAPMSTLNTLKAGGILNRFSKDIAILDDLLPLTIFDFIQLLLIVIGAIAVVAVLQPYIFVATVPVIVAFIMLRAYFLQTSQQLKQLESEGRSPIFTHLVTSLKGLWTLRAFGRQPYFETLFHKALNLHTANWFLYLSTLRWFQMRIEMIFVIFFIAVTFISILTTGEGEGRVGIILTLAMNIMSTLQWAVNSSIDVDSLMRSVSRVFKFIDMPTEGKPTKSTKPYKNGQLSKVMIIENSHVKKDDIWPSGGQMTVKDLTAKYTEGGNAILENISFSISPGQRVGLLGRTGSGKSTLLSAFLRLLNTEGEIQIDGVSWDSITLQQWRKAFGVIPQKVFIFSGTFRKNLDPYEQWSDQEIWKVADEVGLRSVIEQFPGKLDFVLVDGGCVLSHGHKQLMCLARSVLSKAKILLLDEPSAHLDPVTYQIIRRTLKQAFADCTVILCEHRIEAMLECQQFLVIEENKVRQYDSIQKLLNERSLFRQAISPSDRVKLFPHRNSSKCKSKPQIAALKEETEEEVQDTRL
compound,measurement,setting,value
CCC(=O)Nc1sc2c(c1C(=O)Nc1ccccc1OC(F)(F)F)CCCCC2,IC50,[1],> 20 µM
Cc1ccccc1NC(=O)c1c(NC(=O)C(=O)F)sc2c1CCCCC2,Drug metabolism,[2],Metabolite detected
O=C(Nc1ccccc1OC(F)(F)F)c1c(NC(=O)C(F)(F)Cl)sc2c1CCC2,solubility,[3],Insoluble
O=C(Nc1ccc(F)cc1)c1c(NC(=O)C(F)(F)I)sc2c1CCCCC2,inhibition,[4],inactive
CCc1c(C)nc(SCC(=O)Nc2nc(-c3ccc(OC)cc3)cs2)nc1O,IC50,[5],1 µM
same,"viability at 8 h, 5 µM",[6],97%
same,inhibition,[4],inactive
same,IC50,[7],4 µM
Cc1ccccc1NC(=O)c1c(NC(=O)C(O)(F)F)sc2c1CCCCC2,Drug metabolism,[2],Metabolite detected
Cc1ccccc1NC(=O)c1c(NC(=O)C(F)(F)I)sc2c1CCCCC2,"viability at 8 h, 5 µM",[6],96%
same,inhibition,[4],inactive
Cc1ccccc1NC(=O)c1c(NC(=O)C(=O)O)sc2c1CCCCC2,Drug metabolism,[2],Metabolite detected
COc1ccccc1/C=N/NC(=O)COc1ccc(Cl)cc1C,inhibition,[4],inactive
same,Stability,[8],Unstable
O=C(Nc1ccccc1)c1c(NC(=O)C(F)(F)F)sc2c1CCCCC2,inhibition,[4],inactive
Cc1ccccc1NC(=O)c1c(NC(=O)C(F)(F)F)sc2c1CCCCC2,inhibition,[9],Dose-dependent effect
same,"viability at 8 h, 5 µM",[6],99%
same,inhibition,[4],inactive
same,IC50,[10],4 µM
Cc1ccccc1NC(=O)c1c(NC(=O)C(F)(F)Cl)sc2c1CCCCC2,"viability at 8 h, 5 µM",[6],98%
same,inhibition,[4],inactive
O=C(Nc1ccccc1OC(F)(F)F)c1c(NC(=O)C(F)(F)Br)sc2c1CCC2,solubility,[3],Insoluble
CCC(=O)Nc1sc2c(c1C(=O)Nc1ccccc1C)CCCCC2,IC50,[1],> 20 µM
COc1cc(Nc2ccc([N+](=O)[O-])cc2C(=O)O)cc2ccccc12,IC50,[5],1.6 µM
same,IC50,[11],13 µM
same,"viability at 8 h, 5 µM",[6],100%
same,inhibition,[4],inactive
same,IC50,[12],0.08 µM
same,IC50,[10],> 20 µM
